Experimental data: ChEMBL document CHEMBL1145255, “Synthesis and antifungal activity of 5-arylamino-4,7-dioxobenzo[b]thiophenes” (2005)
≈ marks a conversion by molar mass, not a printed value.

Experiments:
Type in all cases: functional
[1] = system: Pichia kudriavzevii; assay: In vitro minimum inhibitory concentration against Candida krusei Berkout KCCM 11655 strain at 37 degree C after 1 day of treatment; settings: KCCM 11655, 24 h
Outline: (§1)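 Two-fold broth dilution MIC in modified Sabouraud dextrose broth, inoculum about 1 × 10⁵ cells/mL, incubated at 37 °C. MIC was read after 1 day for the Candida species and after 2 days for A. niger.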

[2] = system: Aspergillus niger; assay: In vitro minimum inhibitory concentration against Aspergillus niger KCTC 1231 strain at 37 degree C after 2 day of treatment; settings: KCTC 1231, 48 h; outline: as §1
[3] = system: Candida albicans; assay: In vitro minimum inhibitory concentration against Candida albicans Berkout KCCM 50235 strain at 37 degree C after 1 day of treatment; settings: KCCM 50235, 24 h; outline: as §1
[4] = system: Candida tropicalis; assay: In vitro minimum inhibitory concentration against Candida tropicalis Berkout KCCM 50662 strain at 37 degree C after 1 day of treatment; settings: KCCM 50662, 24 h; outline: as §1

COC(=O)c1cc2c(s1)C(=O)C=C(Nc1ccc(Cl)cc1)C2=O
MIC [1]: 25 µg/mL (≈ 71.9 µM)
MIC [2]: 50 µg/mL (≈ 144 µM)
MIC [3]: 50 µg/mL (≈ 144 µM)
MIC [4]: 6.3 µg/mL (≈ 18.1 µM)

O=C1C=CC(=O)c2sc(CO)cc21
MIC [1]: 50 µg/mL (≈ 257 µM)
MIC [2]: 50 µg/mL (≈ 257 µM)
MIC [3]: > 50 µg/mL
MIC [4]: 25 µg/mL (≈ 129 µM)

COC(=O)c1cc2c(s1)C(=O)C=C(Nc1ccc(F)cc1)C2=O
MIC [1]: 25 µg/mL (≈ 75.5 µM)
MIC [2]: > 50 µg/mL
MIC [3]: > 50 µg/mL
MIC [4]: 25 µg/mL (≈ 75.5 µM)

COC(=O)c1cc2c(s1)C(=O)C(Cl)=C(Nc1ccccc1)C2=O
MIC [1]: 6.3 µg/mL (≈ 18.1 µM)
MIC [2]: 12.5 µg/mL (≈ 35.9 µM)
MIC [3]: 0.8 µg/mL (≈ 2.3 µM)
MIC [4]: 3.2 µg/mL (≈ 9.2 µM)

COC(=O)c1cc2c(s1)C(=O)C(Cl)=C(Nc1ccc(O)cc1)C2=O
MIC [1]: 6.3 µg/mL (≈ 17.3 µM)
MIC [2]: 50 µg/mL (≈ 137 µM)
MIC [3]: 12.5 µg/mL (≈ 34.4 µM)
MIC [4]: 0.8 µg/mL (≈ 2.2 µM)

COC(=O)c1cc2c(s1)C(=O)C(Cl)=C(Nc1ccc(I)cc1)C2=O
MIC [1]: 25 µg/mL (≈ 52.8 µM)
MIC [2]: 3.2 µg/mL (≈ 6.76 µM)
MIC [3]: 6.3 µg/mL (≈ 13.3 µM)
MIC [4]: 1.6 µg/mL (≈ 3.38 µM)

O=C1C(Nc2ccc(I)cc2)=CC(=O)c2sc(CO)cc21
MIC [1]: 25 µg/mL (≈ 60.8 µM)
MIC [2]: 3.2 µg/mL (≈ 7.78 µM)
MIC [3]: 50 µg/mL (≈ 122 µM)
MIC [4]: 1.6 µg/mL (≈ 3.89 µM)

O=C1C(Nc2ccc(Cl)cc2)=C(Cl)C(=O)c2sc(CO)cc21
MIC [1]: 1.6 µg/mL (≈ 4.52 µM)
MIC [2]: > 50 µg/mL
MIC [3]: 12.5 µg/mL (≈ 35.3 µM)
MIC [4]: 0.4 µg/mL (≈ 1.13 µM)

COC(=O)c1cc2c(s1)C(=O)C(Cl)=C(Nc1ccc(Cl)cc1)C2=O
MIC [1]: 25 µg/mL (≈ 65.4 µM)
MIC [2]: 25 µg/mL (≈ 65.4 µM)
MIC [3]: 12.5 µg/mL (≈ 32.7 µM)
MIC [4]: 6.3 µg/mL (≈ 16.5 µM)

O=C1C(Nc2ccccc2)=CC(=O)c2sc(CO)cc21
MIC [1]: 6.3 µg/mL (≈ 22.1 µM)
MIC [2]: 0.8 µg/mL (≈ 2.8 µM)
MIC [3]: 50 µg/mL (≈ 175 µM)
MIC [4]: 0.8 µg/mL (≈ 2.8 µM)

Nc1nc(=O)[nH]cc1F [FLUCYTOSINE]
MIC [1]: 6.3 µg/mL (≈ 48.8 µM)
MIC [2]: 12.5 µg/mL (≈ 96.8 µM)
MIC [3]: 6.3 µg/mL (≈ 48.8 µM)
MIC [4]: 12.5 µg/mL (≈ 96.8 µM)

COC(=O)c1cc2c(s1)C(=O)C=C(Nc1ccc(OC)cc1)C2=O
MIC [1]: 25 µg/mL (≈ 72.8 µM)
MIC [2]: > 50 µg/mL
MIC [3]: > 50 µg/mL
MIC [4]: 6.3 µg/mL (≈ 18.3 µM)

COC(=O)c1cc2c(s1)C(=O)C=C(Nc1ccc(C)cc1)C2=O
MIC [1]: 6.3 µg/mL (≈ 19.2 µM)
MIC [2]: 50 µg/mL (≈ 153 µM)
MIC [3]: 50 µg/mL (≈ 153 µM)
MIC [4]: 3.2 µg/mL (≈ 9.78 µM)

O=C1C(Nc2ccc(I)cc2)=C(Cl)C(=O)c2sc(CO)cc21
MIC [1]: 1.6 µg/mL (≈ 3.59 µM)
MIC [2]: 50 µg/mL (≈ 112 µM)
MIC [3]: 50 µg/mL (≈ 112 µM)
MIC [4]: 1.6 µg/mL (≈ 3.59 µM)

O=C1C(Nc2ccc(C(F)(F)F)cc2)=C(Cl)C(=O)c2sc(CO)cc21
MIC [1]: 3.2 µg/mL (≈ 8.25 µM)
MIC [2]: 50 µg/mL (≈ 129 µM)
MIC [3]: 50 µg/mL (≈ 129 µM)
MIC [4]: 0.4 µg/mL (≈ 1.03 µM)

COC(=O)c1cc2c(s1)C(=O)C=C(Nc1ccc(O)cc1)C2=O
MIC [1]: 12.5 µg/mL (≈ 38 µM)
MIC [2]: 50 µg/mL (≈ 152 µM)
MIC [3]: 50 µg/mL (≈ 152 µM)
MIC [4]: 0.4 µg/mL (≈ 1.21 µM)

COc1ccc(NC2=C(Cl)C(=O)c3sc(CO)cc3C2=O)cc1
MIC [1]: 3.2 µg/mL (≈ 9.15 µM)
MIC [2]: 50 µg/mL (≈ 143 µM)
MIC [3]: 25 µg/mL (≈ 71.5 µM)
MIC [4]: 1.6 µg/mL (≈ 4.57 µM)

O=C1C(Nc2ccc(F)cc2)=C(Cl)C(=O)c2sc(CO)cc21
MIC [1]: 1.6 µg/mL (≈ 4.74 µM)
MIC [2]: 50 µg/mL (≈ 148 µM)
MIC [3]: 12.5 µg/mL (≈ 37 µM)
MIC [4]: 0.4 µg/mL (≈ 1.18 µM)

COc1ccc(NC2=CC(=O)c3sc(CO)cc3C2=O)cc1
MIC [1]: 25 µg/mL (≈ 79.3 µM)
MIC [2]: 3.2 µg/mL (≈ 10.1 µM)
MIC [3]: 3.2 µg/mL (≈ 10.1 µM)
MIC [4]: 0.8 µg/mL (≈ 2.54 µM)

O=C1C(Nc2ccc(Br)cc2)=C(Cl)C(=O)c2sc(CO)cc21
MIC [1]: 0.8 µg/mL (≈ 2.01 µM)
MIC [2]: 50 µg/mL (≈ 125 µM)
MIC [3]: 50 µg/mL (≈ 125 µM)
MIC [4]: 0.8 µg/mL (≈ 2.01 µM)

COC(=O)c1cc2c(s1)C(=O)C=CC2=O
MIC [1]: > 50 µg/mL
MIC [2]: > 50 µg/mL
MIC [3]: > 50 µg/mL
MIC [4]: 25 µg/mL (≈ 113 µM)

COC(=O)c1cc2c(s1)C(=O)C=C(Nc1ccc(Br)cc1)C2=O
MIC [1]: 12.5 µg/mL (≈ 31.9 µM)
MIC [2]: 50 µg/mL (≈ 127 µM)
MIC [3]: 50 µg/mL (≈ 127 µM)
MIC [4]: 0.2 µg/mL (≈ 0.51 µM)

O=C1C(Nc2ccc(C(F)(F)F)cc2)=CC(=O)c2sc(CO)cc21
MIC [1]: 12.5 µg/mL (≈ 35.4 µM)
MIC [2]: 0.8 µg/mL (≈ 2.26 µM)
MIC [3]: 0.8 µg/mL (≈ 2.26 µM)
MIC [4]: 0.8 µg/mL (≈ 2.26 µM)

COC(=O)c1cc2c(s1)C(=O)C(Cl)=C(Nc1ccc(F)cc1)C2=O
MIC [1]: 25 µg/mL (≈ 68.3 µM)
MIC [2]: 12.5 µg/mL (≈ 34.2 µM)
MIC [3]: 12.5 µg/mL (≈ 34.2 µM)
MIC [4]: 6.3 µg/mL (≈ 17.2 µM)

COC(=O)c1cc2c(s1)C(=O)C=C(Nc1ccc(I)cc1)C2=O
MIC [1]: 6.3 µg/mL (≈ 14.3 µM)
MIC [2]: 50 µg/mL (≈ 114 µM)
MIC [3]: 50 µg/mL (≈ 114 µM)
MIC [4]: 0.2 µg/mL (≈ 0.455 µM)

O=C1C(Nc2ccc(Cl)cc2)=CC(=O)c2sc(CO)cc21
MIC [1]: > 25 µg/mL
MIC [2]: 25 µg/mL (≈ 78.2 µM)
MIC [3]: > 50 µg/mL
MIC [4]: 12.5 µg/mL (≈ 39.1 µM)

COC(=O)c1cc2c(s1)C(=O)C=C(Nc1ccccc1)C2=O
MIC [1]: 12.5 µg/mL (≈ 39.9 µM)
MIC [2]: 50 µg/mL (≈ 160 µM)
MIC [3]: 50 µg/mL (≈ 160 µM)
MIC [4]: 6.3 µg/mL (≈ 20.1 µM)

O=C1C(Nc2ccc(F)cc2)=CC(=O)c2sc(CO)cc21
MIC [1]: > 25 µg/mL
MIC [2]: 25 µg/mL (≈ 82.4 µM)
MIC [3]: 50 µg/mL (≈ 165 µM)
MIC [4]: 12.5 µg/mL (≈ 41.2 µM)

Cc1ccc(NC2=C(Cl)C(=O)c3sc(CO)cc3C2=O)cc1
MIC [1]: 0.8 µg/mL (≈ 2.4 µM)
MIC [2]: 50 µg/mL (≈ 150 µM)
MIC [3]: 50 µg/mL (≈ 150 µM)
MIC [4]: 1.6 µg/mL (≈ 4.79 µM)

COC(=O)c1cc2c(s1)C(=O)C(Cl)=C(Nc1ccc(C(F)(F)F)cc1)C2=O
MIC [1]: 25 µg/mL (≈ 60.1 µM)
MIC [2]: 50 µg/mL (≈ 120 µM)
MIC [3]: 12.5 µg/mL (≈ 30.1 µM)
MIC [4]: 1.6 µg/mL (≈ 3.85 µM)

O=C1C(Nc2ccc(Br)cc2)=CC(=O)c2sc(CO)cc21
MIC [1]: 3.2 µg/mL (≈ 8.79 µM)
MIC [2]: 3.2 µg/mL (≈ 8.79 µM)
MIC [3]: 50 µg/mL (≈ 137 µM)
MIC [4]: 12.5 µg/mL (≈ 34.3 µM)

COC(=O)c1cc2c(s1)C(=O)C(Cl)=C(Nc1ccc(Br)cc1)C2=O
MIC [1]: 25 µg/mL (≈ 58.6 µM)
MIC [2]: 25 µg/mL (≈ 58.6 µM)
MIC [3]: 0.8 µg/mL (≈ 1.87 µM)
MIC [4]: 3.2 µg/mL (≈ 7.5 µM)

O=C1C(Nc2ccc(O)cc2)=CC(=O)c2sc(CO)cc21
MIC [1]: 12.5 µg/mL (≈ 41.5 µM)
MIC [2]: 0.8 µg/mL (≈ 2.65 µM)
MIC [3]: 0.8 µg/mL (≈ 2.65 µM)
MIC [4]: 0.8 µg/mL (≈ 2.65 µM)

COC(=O)c1cc2c(s1)C(=O)C(Cl)=C(Nc1ccc(OC)cc1)C2=O
MIC [1]: 3.2 µg/mL (≈ 8.47 µM)
MIC [2]: 50 µg/mL (≈ 132 µM)
MIC [3]: 3.2 µg/mL (≈ 8.47 µM)
MIC [4]: 6.3 µg/mL (≈ 16.7 µM)

COC(=O)c1cc2c(s1)C(=O)C=C(Nc1ccc(C(F)(F)F)cc1)C2=O
MIC [1]: 1.6 µg/mL (≈ 4.2 µM)
MIC [2]: 50 µg/mL (≈ 131 µM)
MIC [3]: 50 µg/mL (≈ 131 µM)
MIC [4]: 12.5 µg/mL (≈ 32.8 µM)

COC(=O)c1cc2c(s1)C(=O)C(Cl)=C(Nc1ccc(C)cc1)C2=O
MIC [1]: 25 µg/mL (≈ 69.1 µM)
MIC [2]: 50 µg/mL (≈ 138 µM)
MIC [3]: 0.8 µg/mL (≈ 2.21 µM)
MIC [4]: 12.5 µg/mL (≈ 34.5 µM)

O=C1C(Nc2ccc(O)cc2)=C(Cl)C(=O)c2sc(CO)cc21
MIC [1]: > 50 µg/mL
MIC [2]: > 50 µg/mL
MIC [3]: > 50 µg/mL
MIC [4]: 25 µg/mL (≈ 74.5 µM)

O=C1C(Nc2ccccc2)=C(Cl)C(=O)c2sc(CO)cc21
MIC [1]: 1.6 µg/mL (≈ 5 µM)
MIC [2]: 12.5 µg/mL (≈ 39.1 µM)
MIC [3]: 6.3 µg/mL (≈ 19.7 µM)
MIC [4]: 3.2 µg/mL (≈ 10 µM)

Cc1ccc(NC2=CC(=O)c3sc(CO)cc3C2=O)cc1
MIC [1]: 25 µg/mL (≈ 83.5 µM)
MIC [2]: 3.2 µg/mL (≈ 10.7 µM)
MIC [3]: > 50 µg/mL
MIC [4]: 25 µg/mL (≈ 83.5 µM)
